Shown are actives, neighbours in structure and some others; about 5.2% of the full set was active somewhere.
M1 ag – agonists of M1 muscarinic receptor; CHO-M1 cells, Fluo-4 calcium fluorescence, agonist mode; hits give high values; B-score at 10 µM; 64,000 compounds, 3% hits; AID 626;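 active = fluorescence rise, raw or as B-score row- and column-corrected plate score, outside the 99.7% band of its plate's samples, either direction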
WNV NS2B-NS3 inh – inhibitors of West Nile virus NS2B-NS3 protease | 65,000 compounds, 0.18% hits | P06935 | z-score (concentration not given with the values) | WNV NS2B-NS3 protease, fluorogenic substrate Ex360/Em465; hits give low values; in the data active = z-score below about -3
E coli WT exp – blocks growth of wild type E. coli BW25113. 98,000 compounds, 0.15% hits. growth inhibition, % at 100 µM. OD600 absorbance;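 active = growth inhibition above about 50% at one test dose, limit read from the data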;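 also: growth measured after 20 h incubation at 37 °C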
Ecoli tolC – E. coli tolC mutant growth inhibition; E. coli BW25113 tolC mutant growth, OD615; 65,000 compounds, 2.2% hits; growth inhibition, % at 10 µM (by protocol);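 active = growth inhibition at or above a cutoff equal to the mean over every tested compound plus 3 SD, cut at about 60% in these data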;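 also: growth measured after 20 h incubation at 37 °C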
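Test system: E. coli BW25113 ΔtolC::kan bacteria | Medium: Kanamycin-containing LB broth (50 µg/mL) | Dosing: One dose of 10 µM final | Times: 20 h incubation with compound, 37 °C | Detection: Optical density read at 615 nm | Read-out basis: Percent growth inhibition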
AP complement – alternative pathway complement inhibition, orthogonal assay; Human serum alternative complement pathway, LPS-coated ELISA, C3 deposition; tested in compound mixtures; 62,000 compounds, 0.08% hits; AID 1235; inhibition, % at 5 µM;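 active = inhibition above 30% in each of the two pooled mixtures holding the compound, so the lower value exceeds 30%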
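Assay system: human serum alternative complement pathway, C3 deposition on LPS-coated wells; Dosing: 5 µM per compound in ten-compound mixtures; Detection: Anti-C3 ELISA, OD 450 nm; Buffer or medium: Mg2+-EGTA GVB++ buffer containing human serum at 1:15 dilution; Timing: 1 h at 37 °C; Replication: two different pools per compound.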
M1 antagonist – M1 muscarinic receptor (rat) antagonism; P08482; CHO-M1 cells, Fluo-4 calcium, ACh EC80 antagonist mode; hits give low values; B-score at 10 µM; 64,000 compounds, 3.4% hits;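 active = calcium fluorescence response, raw or row-and-column corrected B-score, differing from the plate sample mean either way at a set confidence level, mostly lower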
Target sequence (P08482 whole entry, looked up): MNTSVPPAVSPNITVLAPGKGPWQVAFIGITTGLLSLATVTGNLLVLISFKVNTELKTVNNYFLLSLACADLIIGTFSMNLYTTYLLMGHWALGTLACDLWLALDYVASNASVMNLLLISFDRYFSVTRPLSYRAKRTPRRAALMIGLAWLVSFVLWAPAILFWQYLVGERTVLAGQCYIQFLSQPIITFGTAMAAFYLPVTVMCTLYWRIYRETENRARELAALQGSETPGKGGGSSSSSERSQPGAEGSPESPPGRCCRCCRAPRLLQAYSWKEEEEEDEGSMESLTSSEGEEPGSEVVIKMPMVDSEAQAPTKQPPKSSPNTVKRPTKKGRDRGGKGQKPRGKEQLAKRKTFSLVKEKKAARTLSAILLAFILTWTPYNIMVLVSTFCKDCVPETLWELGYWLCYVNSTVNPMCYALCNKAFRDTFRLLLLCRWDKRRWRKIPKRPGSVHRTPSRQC
M1 ag confirm – confirmation of rat M1 muscarinic receptor agonists. shares compounds with M1 ag. fluorescence change (max-min) at 10 µM. CHO-M1 cells, Fluo-4 calcium fluorescence, agonist mode; actives lie on both sides. 1,700 compounds, 19% hits;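 active = fluorescence change differs from the solvent-only DMSO control mean at a set confidence level in both duplicate runs; inconclusive = differs from solvent-only control mean in just one of two runs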;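 also: an EC20 dose of acetylcholine follows compound addition during the same imaging run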
M4 ag counter – activates rat M4 receptor in counter-screen for M1 agonists; shares compounds with M1 ag; CHO M4/Gqi5 cells, Fluo-4 calcium fluorescence, agonist mode; actives lie on both sides; fluorescence change (max-min) at 10 µM; 1,700 compounds, 9% hits;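 active = fluorescence change differing from the plate's solvent-only control wells at 99.7% confidence in both duplicates, whether higher or lower; inconclusive = differs from solvent controls in only one of two duplicates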
Each line names hits and unclear results; the compound was inactive in the other large screens (follow-up assays come after a bar, where shown).

C=CCOc1ccc(C2c3c(oc4ccccc4c3=O)C(=O)N2c2ccccn2)cc1OCC (stereo not given)	none (no result: E coli WT exp)
COc1ccc(C2=CC(c3ccc(C)cc3)n3nnnc3N2)cc1 (stereo not given)	M1 ag 9.56 (no result: AP complement) | M1 ag confirm inactive | M4 ag counter inactive
COC(=O)c1ccccc1NC(=O)NCc1ccc2c(c1)OCO2	none
N#Cc1ccc(C2=NC(C(F)(F)F)(C(F)(F)F)c3c(n(Cc4ccco4)c(=O)[nH]c3=O)N2)cc1	none (no result: M1 ag, WNV NS2B-NS3 inh, Ecoli tolC, AP complement, M1 antagonist)
CCOC(=O)c1ccc(NC(=O)Nc2ccc(OC)c(OC)c2)cc1	M1 ag 7.31 | M1 ag confirm -22.4 | M4 ag counter inconclusive
CCCCCCCC(=O)NC(Nc1ccc(S(N)(=O)=O)cc1)C(Cl)(Cl)Cl (stereo not given)	none (no result: M1 ag, WNV NS2B-NS3 inh, Ecoli tolC, AP complement, M1 antagonist)
CCN(C(=O)COc1cc(=O)n(CC)c2ccccc12)c1cc(Cl)ccc1OC	M1 ag 7.85 | M1 ag confirm inconclusive | M4 ag counter inactive
CSc1cccc(NS(=O)(=O)c2ccc3c(c2)oc(=O)n3C)c1	M1 ag -4 | M1 ag confirm inactive | M4 ag counter inactive
O=C(CCCn1c(=O)[nH]c2ccccc2c1=O)N1CCN(c2ccccn2)CC1	none (no result: E coli WT exp)
Cc1ccc(OC(C)c2nnc(N)s2)cc1Cl (stereo not given)	M1 ag 2.5 | M1 ag confirm -20 | M4 ag counter inactive
CCOC(=O)C(C)Sc1nnc(CNC(=O)c2ccc(OC)cc2)n1C1CCCCC1 (stereo not given)	M1 ag 3.3 | M1 ag confirm inconclusive | M4 ag counter inconclusive
O=C(OCC(=O)N1CCN(C(=O)c2ccco2)CC1)c1ccccc1OCc1ccc(Cl)cc1	M1 ag 4.5 | M1 ag confirm inactive | M4 ag counter inconclusive
COc1ccc(C(=O)N2CCN(S(=O)(=O)c3cc(Cl)ccc3OC)CC2)cc1	none
CCN(C(=O)COc1cc(=O)n(CC)c2ccccc12)c1cccc(Cl)c1	M1 ag 4.36 | M1 ag confirm inactive | M4 ag counter inactive
CC(Nc1ccccc1)C(=O)Nc1ccc(F)cc1 (stereo not given)	none (no result: M1 ag, WNV NS2B-NS3 inh, Ecoli tolC, AP complement, M1 antagonist)
O=C(O)CN1C(=O)c2cccc(Oc3ccc(Cl)cc3)c2C1=O	none
Cc1nc2ccccc2c(=O)n1NCc1cc(Br)cs1	M1 ag 4.4 | M1 ag confirm inactive | M4 ag counter inactive
Cn1cccc1-c1nc2ccc(NC(=O)c3cccs3)cc2[nH]1	M1 ag 8.45 | M1 ag confirm inconclusive | M4 ag counter inactive
COc1cccc(CNC(=O)C2CCN(S(=O)(=O)c3ccc(F)cc3)CC2)c1	none
COC(=O)c1cnc(SC)nc1C	none (no result: M1 ag, WNV NS2B-NS3 inh, Ecoli tolC, AP complement, M1 antagonist)
O=C(Cc1cccs1)Nc1ccc(Cl)cc1	none
COc1ccc(-c2nnc3ccc(SCC(=O)N4CCCCC4)nn23)cc1OC	M1 ag -3.5 | M1 ag confirm inactive | M4 ag counter inactive
Cc1ccc(Cn2c(=N)n(CC(O)COc3ccccc3)c3ccccc32)cc1 (stereo not given)	none (no result: M1 ag, WNV NS2B-NS3 inh, Ecoli tolC, AP complement, M1 antagonist)
Cc1cc(C)cc(N(CC(=O)NCCSc2ccccn2)S(=O)(=O)c2ccccc2)c1	none (no result: M1 ag, WNV NS2B-NS3 inh, Ecoli tolC, AP complement, M1 antagonist)
CNC(=S)NNC(=O)Cc1ccc(OC)c(OC)c1	none (no result: M1 ag, WNV NS2B-NS3 inh, Ecoli tolC, AP complement, M1 antagonist)
CC(=O)N1CCN(c2ccc(NC(=O)c3ccc(C(C)(C)C)cc3)cc2)CC1	M1 ag 2.51 | M1 ag confirm inactive | M4 ag counter inactive
CC1CCCN(C(=O)CSCC(=O)Nc2nc(-c3cccs3)cs2)C1 (stereo not given)	M1 ag 6.82 | M1 ag confirm inactive | M4 ag counter inactive
O=C(NC1CCCCC1)/C(=N\O)c1ccccn1	none
Cc1cccc(-c2nc(CSCC(=O)N3CCN(Cc4ccc5c(c4)OCO5)CC3)c(C)o2)c1	M1 ag 5.7, M1 antagonist -4 | M1 ag confirm inactive | M4 ag counter inconclusive
CCOC(=O)Cc1csc(NC(=O)CSc2ncnc3c2cnn3-c2ccccc2Cl)n1	M1 ag 10.7 | M1 ag confirm inactive | M4 ag counter inactive
COc1ccc(Br)cc1C1CC(=O)N2CN(C)CSC2=C1C#N (stereo not given)	none
CCOC(=O)N1CCC(N2C(=O)c3ccccc3C2Nc2ccccc2C)CC1 (stereo not given)	none
CCC1Oc2ccccc2N(CC(=O)NCCCN2CCN(Cc3ccccc3)CC2)C1=O (stereo not given)	none
CCCc1nc(SCC(=O)N2CCC(Cc3ccccc3)CC2)c2c(=O)n(C)c(=O)n(C)c2n1	M1 ag 4, Ecoli tolC 75.2 | M1 ag confirm inactive | M4 ag counter inactive
COc1ccc(N(C)S(=O)(=O)c2cccc3cccnc23)c(OC)c1	M1 ag 5.22 | M1 ag confirm inconclusive | M4 ag counter inactive
O=C(NCCc1cn2ccccc2n1)C1CCCCC1	none
CCOC(=O)N1CCN(c2cc(NCCC(=O)O)c3c4c(onc24)-c2ccccc2C3=O)CC1	M1 ag 14.3 | M1 ag confirm inactive | M4 ag counter inactive
Cc1ccc(S(=O)(=O)N2CCN(C(=O)CN3CCOCC3)C2c2ccccc2)cc1 (stereo not given)	M1 ag 6.2 | M1 ag confirm inactive | M4 ag counter inactive
C=CCn1c(/N=C/c2ccc(N(C)C)cc2)nc2ccccc21	M1 ag 15 | M1 ag confirm 118 | M4 ag counter inactive
O=C(NCCC1=CCCCC1)C1CCN(c2nc3ccccc3o2)CC1	none (no result: M1 ag, WNV NS2B-NS3 inh, Ecoli tolC, AP complement, M1 antagonist)
C=CCOC(=O)C(C#N)c1nc2ccccc2nc1N1CCC(C(=O)OCC)CC1 (stereo not given)	M1 ag 5.09 (no result: AP complement) | M1 ag confirm inactive | M4 ag counter inconclusive
Cc1cc(C)n(-c2ncnc3sc(C)c(C)c23)n1	M1 ag 5 (no result: AP complement) | M1 ag confirm inactive | M4 ag counter inactive
COc1ccccc1OCC(=O)c1[nH]c(C)c(C(C)=O)c1C	M1 ag 8.6 | M1 ag confirm inactive | M4 ag counter inactive
C[C@H](NC(=O)OC(C)(C)C)c1nnc(SCC(=O)c2ccc(Cl)cc2)o1	M1 ag 5.5 | M1 ag confirm inactive | M4 ag counter inactive
N#Cc1nc(COc2ccc(F)cc2)oc1N1CCC(Cc2ccccc2)CC1	M1 ag 9.25 (no result: AP complement) | M1 ag confirm inactive | M4 ag counter inactive
CCOC(=O)N1CCN(C(=O)CSCC(=O)Nc2nc(-c3cccs3)cs2)CC1	none (no result: E coli WT exp, AP complement)
OCCN(CCO)c1ncnc2c1oc1ccc(Br)cc12	none (no result: M1 ag, WNV NS2B-NS3 inh, Ecoli tolC, AP complement, M1 antagonist)
CCCc1nc(SCC(=O)N2CCCc3ccccc32)c2c(=O)n(C)c(=O)n(C)c2n1	M1 ag 2.85, Ecoli tolC 78.0, M1 antagonist -1.43 | M1 ag confirm inconclusive | M4 ag counter inactive
CC1CCc2sc3nc(NCc4ccco4)n4ncnc4c3c2C1 (stereo not given)	none
O=C(Nc1cccc(-c2cnc3ccccc3n2)c1)c1ccco1	M1 ag 4.3 | M1 ag confirm inconclusive | M4 ag counter inactive
CCOC(=O)N1CCN(CC(=O)N2c3ccccc3CC2C)CC1 (stereo not given)	M1 ag 3.3 | M1 ag confirm inactive | M4 ag counter inactive
C=CCOC(=O)C(C#N)c1nc2ccccc2nc1N1CCN(c2ccccc2OCC)CC1 (stereo not given)	none (no result: E coli WT exp, AP complement)
COc1ccc(C)cc1N(CC(=O)NC1CCCC1)C(=O)CCC(=O)Nc1cc(C)on1	none
COc1cccc(C2C=C(c3ccc(OC)cc3OC)Nc3nnnn32)c1 (stereo not given)	M1 ag 3.26 | M1 ag confirm inactive | M4 ag counter inactive
